Assay results: ChEMBL document CHEMBL1134307, “trans-4-[4-(Methoxyphenyl)cyclohexyl]-1-arylpiperazines: a new class of potent and selective 5-HT(1A) receptor ligands as conformationally constrained analogues of 4-[3-(5-methoxy-1,2,3,4-tetrahydronaphthalen-1-yl)propyl]-1-arylpiperazines” (J Med Chem, 2001)

Assays:
[1] = biological target: T1, 5-hydroxytryptamine receptor 1A (Homo sapiens) (UniProt P08908); test: Maximal stimulation was expressed as percentage of the maximal 5-HT response in the [35S]GTP-gamma-S, binding assay on 5-hydroxytryptamine 1A receptor; type: functional
T1 sequence (whole entry): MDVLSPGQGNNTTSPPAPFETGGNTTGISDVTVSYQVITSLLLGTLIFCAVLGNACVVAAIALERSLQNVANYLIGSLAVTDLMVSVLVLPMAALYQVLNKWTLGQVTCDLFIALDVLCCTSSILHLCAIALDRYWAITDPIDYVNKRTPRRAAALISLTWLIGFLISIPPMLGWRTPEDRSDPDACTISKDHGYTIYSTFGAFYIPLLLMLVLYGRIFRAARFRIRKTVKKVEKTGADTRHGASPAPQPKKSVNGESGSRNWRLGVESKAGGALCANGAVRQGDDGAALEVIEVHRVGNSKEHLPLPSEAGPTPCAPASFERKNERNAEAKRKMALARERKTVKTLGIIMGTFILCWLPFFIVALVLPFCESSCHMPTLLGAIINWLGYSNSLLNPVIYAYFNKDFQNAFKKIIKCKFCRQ
How it was run: (§1)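 Membranes of HeLa cells expressing human 5-HT1A, in 20 mM HEPES, 3 mM MgCl2, 120 mM NaCl pH 7.4. Preincubated 20 min at 30 °C with 30 µM GDP and drug (0.1 nM–100 µM) or 5-HT as reference curve. [35S]GTPγS (200–250 pM) then added for 30 min at 30 °C. Nonspecific binding with 10 µM GTPγS. Curves fitted by ALLFIT to give Emax and pD2 (−log EC50).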

[2] = biological target: T1, 5-hydroxytryptamine receptor 1A (Homo sapiens); test: Potency (pD2) for the stimulation of [35S]GTP-gamma-S, binding on 5-hydroxytryptamine 1A receptor; type: functional; how it was run: as §1
[3] = Selectivity expressed as a ratio of affinity against Alpha 1A-Adrenoceptor to that of 5-HT1A receptor
[4] = Selectivity expressed as a ratio of affinity against Alpha 1b-Adrenoceptor to that of 5-HT1A receptor
[5] = biological target: T2, 5-hydroxytryptamine receptor 1A (Homo sapiens, UniProt P08908); test: Binding affinity on human cloned 5-hydroxytryptamine 1A receptor transfected in human cell lines (He La); type: cell-based, Cell line
T2 sequence (P08908 whole entry): T1 sequence (whole entry)
How it was run: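 HeLa cells stably expressing human 5-HT1A (genomic clone G-21), grown in DMEM with 10% FCS. […] Nonspecific binding with 10 µM 5-HT. Filtration through PEI-pretreated filters.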

## COc1cccc2c(CCCN3CCN(c4ccccn4)CC3)cccc12
[1]
  Emax: 86.3%
[2]
  pD2: 7.87
[3]
  Selectivity: 0.5
[4]
  Selectivity: 1

## COc1cccc2c1CCCC2CCCNCCOc1ccccn1 (configuration not stated)
[1]
  Emax: 86.8%
[2]
  pD2: 10.2
[3]
  Selectivity: 2
[4]
  Selectivity: 115

## COc1cccc2c(CCCNCCOc3ccccn3)cccc12
[1]
  Emax: 48%
[2]
  pD2: 8.2
[3]
  Selectivity: 17
[4]
  Selectivity: 314

## COc1cccc2c1CCCC2CCCN1CCN(c2ccccn2)CC1 (configuration not stated)
[1]
  Emax: 98.2%
[5]
  Ki: 0.08 nM
[2]
  pD2: 10.2
[3]
  Selectivity: 4
[4]
  Selectivity: 98
